From ChEMBL document CHEMBL1122233, “Antihypertensive 9-substituted 1-oxa-4,9-diazaspiro[5.5]undecan-3-ones” (J Med Chem, 1983)

How the values were obtained:
Rattus norvegicus [1] = experiment: (§1) Percentage fall in systolic blood pressure after 1 hr at 50 mg/kg given perorally; assay type: functional, organism-based; design: dose 50 mg/kg; conditions: Artery
In short: (§2)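 Male Okamoto-Aoki spontaneously hypertensive rats, trained, in groups of four matched for mean systolic pressure; five treated groups and one vehicle control run concurrently. Oral dosing in water (solution or suspension, 0.1 mL/10 g) on two consecutive mornings. On day 2, rats were restrained at 30.0 ± 1.0 °C and tail-cuff systolic pressure recorded at 1–4 h; percent fall versus control, 1-tail t test, p ≤ 0.05.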

Rattus norvegicus [2] = experiment: (§3) Percentage fall in systolic blood pressure after 3 hours at 50 mg/kg given perorally; assay type: functional, organism-based; design: dose 50 mg/kg; conditions: Artery
In short: (§4)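 Male Okamoto-Aoki SHR, four per group, with a concurrent vehicle control group. Oral dosing in water (0.1 mL/10 g) on two consecutive mornings. After the day-2 dose, rats were restrained in a 30 °C chamber. Tail-cuff systolic pressure was taken at 1-4 h from four traces per rat. Result is % decrease versus control mean, by 1-tailed t test, p ≤ 0.05.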

Rattus norvegicus [3] = experiment: (§5) Percentage fall in systolic blood pressure after 2 hours at 50 mg/kg given perorally; assay type: functional, organism-based; design: dose 50 mg/kg; conditions: Artery; in short: as §4
Rattus norvegicus [4] = experiment: (§6) Percentage fall in systolic blood pressure after 4 hours at 50 mg/kg given perorally; assay type: functional, organism-based; design: dose 50 mg/kg; conditions: Artery; in short: as §4
Rattus norvegicus [5] = experiment: as §1; assay type: functional, Artery; conditions: route oral; in short: as §4
Rattus norvegicus [6] = experiment: as §5; assay type: functional, Artery; conditions: route oral; in short: as §4
Rattus norvegicus [7] = experiment: as §6; assay type: functional, Artery; conditions: route oral; in short: as §4
Rattus norvegicus [8] = experiment: Percentage fall in systolic blood pressure after 3 hr at 12.5 mg/kg given perorally; assay type: functional, organism-based; design: dose 12.5 mg/kg; conditions: Artery; in short: as §2
Rattus norvegicus [9] = experiment: as §3; assay type: functional, Artery; conditions: route oral; in short: as §4

Structure (SMILES) | Decrease in SBP (Rattus norvegicus [1]) | Decrease in SBP (Rattus norvegicus [2]) | Decrease in SBP (Rattus norvegicus [3]) | Decrease in SBP (Rattus norvegicus [4]) | Decrease in SBP (Rattus norvegicus [5]) [%] | Decrease in SBP (Rattus norvegicus [6]) [%] | Decrease in SBP (Rattus norvegicus [7]) [%] | Decrease in SBP (Rattus norvegicus [8]) | Decrease in SBP (Rattus norvegicus [9]) [%]
COc1cc2c(cc1OC)[C@@H]1C[C@@]3(CCN1CC2)CN(C)C(=O)CO3 | Not significant | Not significant | Not significant | Not significant | – | – | – | – | –
NCC1CCN(CCc2c[nH]c3ccccc23)CC1 | – | Not significant | – | – | 20 | 24 | 20 | – | –
O=C1COC2(CCN(CCc3c[nH]c4ccccc34)CC2)C(c2ccccc2)N1 (configuration not stated) | – | Not significant | – | Not significant | 21 | 19 | – | – | –
O=C1COC2(CCN(CCc3c[nH]c4ccccc34)CC2)CN1Cc1ccccc1 | – | Not significant | Not significant | Not significant | 18 | – | – | – | –
CN1CC2(CCN(CC(O)C3COc4ccccc4O3)CC2)OCC1=O (stereo in doubt; 61) | – | – | – | – | – | – | – | Not significant | –
O=C(NCC1CCN(CCc2c[nH]c3ccccc23)CC1)c1ccccc1 | Not significant | – | – | – | – | 27 | 32 | – | 30
CC1OC2(CCN(CCc3c[nH]c4ccccc34)CC2)CN(C)C1=O (configuration not stated) | – | Not significant | Not significant | Not significant | 32 | – | – | – | –
CCC1OC2(CCN(CCc3c[nH]c4ccccc34)CC2)CNC1=O (configuration not stated) | – | – | – | Not significant | 26 | 23 | – | – | 15
CCN1C(=O)COC2(CCN(CCc3c[nH]c4ccccc34)CC2)C1C (configuration not stated) | – | Not significant | Not significant | Not significant | 20 | – | – | – | –
COCC(=O)NCC1CCN(CCc2c[nH]c3ccccc23)CC1 | – | – | – | – | 20 | 18 | 26 | – | 13
COc1ccc(CCN2CCC3(CC2)CNC(=O)CO3)cc1OC | Not significant | Not significant | Not significant | Not significant | – | – | – | – | –
CC1OC2(CCN(CCc3c[nH]c4ccccc34)CC2)CNC1=O (configuration not stated) | – | – | – | – | 30 | 36 | 26 | – | 21
COC1(CNC(=O)c2ccccc2)CCN(CCc2c[nH]c3ccccc23)CC1 | – | – | – | Not significant | 30 | 28 | – | – | 22
CCC1OC2(CCN(CCc3c[nH]c4ccccc34)CC2)CN(C)C1=O (configuration not stated) | – | Not significant | Not significant | Not significant | 16 | – | – | – | –
CC(=O)NCC1CCN(CCc2c[nH]c3ccccc23)CC1 | – | – | – | – | 30 | 26 | 26 | – | 15
CCC(=O)NCC1CCN(CCc2c[nH]c3ccccc23)CC1 | – | – | – | Not significant | 23 | 23 | – | – | 15
O=C1COC2(CCN(C3CCc4ccccc4C3)CC2)CN1 (configuration not stated) | – | – | – | – | 28 | 24 | 20 | – | 23
CC1N(C)C(=O)COC12CCN(CCc1c[nH]c3ccccc13)CC2 (configuration not stated) | – | Not significant | – | Not significant | 29 | 22 | – | – | –
COC1(CNC(C)=O)CCN(CCc2c[nH]c3ccccc23)CC1 | – | Not significant | Not significant | Not significant | 17 | – | – | – | –
CCC1NC(=O)COC12CCN(CC(O)C1COc3ccccc3O1)CC2 (configuration not stated) | – | – | – | – | 40 | 44 | 26 | – | 36
